High-throughput results from PubChem BioAssay.
Shown are actives, neighbours in structure and some others; about 1.5% of the full set was active somewhere.
APJ agonist: agonists of human apelin receptor APJ, primary screen, CHO-K1 cells, PathHunter beta-arrestin, luminescence | 0.11% of 330,000 active | 0% DMSO wells, 100% apelin | activation, % at 20 µM;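 active = activation more than six SD over the plate average, tested at 20 µM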
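Material: CHO-K1 APJ beta-arrestin complementation cell line; Input: cell density 1000 per well; Incubation: compound stimulation 90 min at 25 °C, detection 60 min; Signal: luminescence from split beta-galactosidase complementation, Galacton Star/Emerald II substrate; Controls: DMSO-only wells as negative, 10 nM Apelin-13 as positive control.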
CCR6 antagonist: CCR6 receptor antagonists, primary screen, cell-based, CHO-K1, luminescence, beta-arrestin, uHTS; C-C chemokine receptor type 6 (Homo sapiens), P51684; CHO-K1 CCR6 PathHunter beta-arrestin, CCL20-stimulated; inhibition, % at 20 µM; 0.49% of 340,000 active;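 active = compounds whose inhibition of the agonist-driven luminescence signal at 20 µM reaches about 50%, limit read from the data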;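 also: cells stimulated with CCL20 at 14 nM final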
Target sequence (P51684 whole entry, looked up): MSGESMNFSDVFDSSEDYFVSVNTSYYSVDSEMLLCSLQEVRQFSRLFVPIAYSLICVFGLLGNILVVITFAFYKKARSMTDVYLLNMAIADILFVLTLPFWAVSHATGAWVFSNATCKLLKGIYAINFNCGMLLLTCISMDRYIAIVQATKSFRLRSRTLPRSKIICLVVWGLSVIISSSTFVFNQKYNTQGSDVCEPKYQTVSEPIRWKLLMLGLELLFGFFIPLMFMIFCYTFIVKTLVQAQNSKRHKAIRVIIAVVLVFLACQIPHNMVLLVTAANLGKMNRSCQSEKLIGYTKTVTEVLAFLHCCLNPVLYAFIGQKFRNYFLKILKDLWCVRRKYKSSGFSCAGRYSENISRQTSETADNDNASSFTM
APJ antag: antagonists of human apelin receptor APJ, primary screen, CHO-K1 cells, beta-arrestin complementation, luminescence | P35414 | AID 2521, 2010 | 0.32% of 330,000 active | inhibition, % at 20 µM;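 active = inhibition above about 40% at 20 µM, limit read from the data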;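 also: cells challenged with 10 nM apelin-13 agonist together with compound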
EBI2 antag: EBI2 receptor antagonists, beta-arrestin recruitment, primary screen, cell-based, luminescence, 7a,25-OHC stimulation, uHTS; 0.81% of 360,000 active; 7a,25-OHC stimulated; inhibition, % at 5 µM; G-protein coupled receptor 183 (Homo sapiens), P32249; AID 651636, 2012; in the data active = inhibition above about 38%;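 also: enzyme fragment complementation signal reports receptor beta-arrestin coupling in cells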
CXCR6 inh: CXCR6 receptor inhibitors, primary screen, cell-based, beta-arrestin, luminescence, CHO-K1 PathHunter, 1536-well; inhibition, % at 20 µM; 0.36% of 360,000 active; C-X-C chemokine receptor type 6 (Homo sapiens), O00574; AID 602244, 2012; in the data active = inhibition above about 34%, passing the limit was not always enough;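 also: antagonist mode with CXCL16 agonist at 10 nM final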
EBI2 conf: EBI2 antagonist hit retest, beta-arrestin, confirmation, cell-based, single concentration, luminescence, 7a,25-OHC stimulation; shares compounds with EBI2 antag; 7a,25-OHC antagonism; inhibition, % at 5 µM; 29% of 2,400 active; AID 651997, 2013;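 active = inhibition of at least 50%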
EBI2 ag: EBI2 agonist activity of antagonist hits, confirmation, counter-screen for EBI2 antagonist project, cell-based, single concentration, agonist mode, luminescence | 2,400 tested, under 10 active | shares compounds with EBI2 antag | AID 652000, 2013 | EBI2-expressing cells, 60 min; 0% vehicle, 100% 7α,25-dihydroxycholesterol control | activation, % at 5 µM;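 active = activation of at least 50%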
bGal counter: E. coli beta-galactosidase enzyme inhibition, confirmation, counter-screen for EBI2 antagonist project, biochemical, luminescence, single concentration. 1% of 2,400 active. inhibition, % at 5 µM. shares compounds with EBI2 antag. purified beta-galactosidase, luminescent Galacton Star, 15 min;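 active = replicate-average signal at least 3 plate SD below neutral wells, shown as high inhibition, flagging enzyme-inhibiting false positives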;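 also: higher means stronger loss of beta-gal luminescence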
Hits are given with their value; 0 = inactive; - = not tested or not shown.

SMILES	APJ agonist	CCR6 antagonist	APJ antag	EBI2 antag	CXCR6 inh	EBI2 conf	EBI2 ag	bGal counter
O=C(Nc1cnn(Cc2ccc(F)cc2)c1)C(c1ccccc1)c1ccccc1	0	0	0	73.2	0	0	0	0
Cc1cccc(N2CCN(C(=O)c3ccc4[nH]c(C)c(C)c4c3)CC2)c1C	0	0	0	69	0	51	0	0
COc1ccc(C(=O)Cn2c(C(=O)/C=C/c3ccccc3)nc3ccccc32)cc1	0	0	0	53	0	0	0	0
CC(C)C(=O)Nc1ncc(Cc2ccccc2Cl)s1	0	0	0	0	0	-	-	-
COCCNc1nc(NCCOc2ccccc2Cl)c2sc(-c3ccccc3)cc2n1	-	-	-	40	0	0	0	0
CN(CC(=O)OCC(=O)NC1CCCC1)S(=O)(=O)c1ccc(Cl)cc1	0	0	0	0	0	-	-	-
O=C(Nc1ccc(Cl)cc1)N1CCN(c2ccc3nnc(-c4ccc(F)cc4)n3n2)CC1	0	0	0	47.6	0	0	0	0
NS(=O)(=O)c1ccc(N/N=C/c2cn(-c3ccccc3)nc2-c2ccccc2)c([N+](=O)[O-])c1	0	0	0	0	0	-	-	-
COc1cc2nc(SCc3ccc(Cl)cc3Cl)n(Cc3cccs3)c(=N)c2cc1OC	0	0	0	42.7	0	0	0	0
COc1ccc(C(C(=O)NC2CCCCC2)N(C(=O)c2snc(C(N)=O)c2N)c2ccc(OC)cc2OC)cc1 (stereo unspecified)	0	0	0	70	0	73	0	0
Cc1ccc(/C=C/C(=O)NCc2ccncc2)cc1	0	0	0	64	0	0	0	0
O=C(CSc1nc2ccc(Nc3nc(N4CCOCC4)nc(N4CCOCC4)n3)cc2s1)Nc1ccccc1F	0	0	0	0	0	-	-	-
O=C(Nc1ccccc1)c1oc2ccccc2c1NC(=O)C1CC1	0	0	0	0	0	-	-	-
COc1ccc(N2CCN(C(CNC(=O)C(=O)NCCc3c[nH]c4ccccc34)c3ccco3)CC2)cc1 (stereo unspecified)	0	0	0	49	0	0	0	0
O=C(N/N=C/c1c[nH]c2ccccc12)c1sc2ccccc2c1Cl	0	0	0	0	0	-	-	-
COc1ccc(NC(=S)N2CCC(c3ccc(C)cc3)C2)cc1 (stereo unspecified)	0	0	0	46	0	0	0	0
CCOC(=O)N1CC=C2C(C#N)=C(N)C(C#N)(C#N)[C@H](c3ccc(OCC)c(OCC)c3)[C@H]2C1	0	0	0	0	0	-	-	-
CC(=O)NS(=O)(=O)c1ccc(NC(=O)c2ccc3c(c2)C(=O)N(CCC(C)C)C3=O)cc1	0	0	0	0	0	-	-	-
Cc1c(C)n(C)c2ccc(C(=O)N3CCN(c4ccccc4)CC3)cc12	0	0	0	0	0	-	-	-
COc1ccc(S(=O)(=O)N2CCC(C(=O)NCCc3c[nH]c4ccccc34)CC2)cc1	0	0	0	45.2	0	0	0	0
COc1ccc(-n2c(Cc3cccn3C)nnc2SCC(=O)N2CCCc3ccccc32)cc1	0	0	0	38	0	0	0	0
Clc1cccc(Cc2c(C3CCCCC3)nc3ccc(Br)cn23)c1	-	-	-	0	0	-	-	-
CCOC(=O)C1=C[C@@H](C(C)(C)C)N(S(=O)(=O)c2ccc(C)cc2)[C@H]1c1ccc(C#N)cc1	-	-	-	42	0	0	0	0
Cc1nnc(SC(C)C(=O)NCC2CCCO2)s1 (stereo unspecified)	0	0	0	0	0	-	-	-
CSc1ccc(S(=O)(=O)NCCCOC(C)C)cc1	0	0	0	0	0	-	-	-
SMILES	APJ agonist	CCR6 antagonist	APJ antag	EBI2 antag	CXCR6 inh	EBI2 conf	EBI2 ag	bGal counter
CCCCc1c(O)nc(SCC(=O)Nc2ccc(OC)cc2)n(-c2ccc(C)c(C)c2)c1=O	-	-	-	0	0	-	-	-
CCCCOc1ccc(NC(=O)CSc2nnnn2C)cc1	0	0	0	0	0	-	-	-
Cc1ccc(S(=O)(=O)c2c(N)n(/N=C/c3ccco3)c3nc4ccccc4nc23)cc1	0	0	0	41.0	0	55.0	0	0
Cc1ccc(N(C(=O)c2snc(C(N)=O)c2N)C(C(=O)NC2CCCC2)c2ccco2)cc1 (stereo unspecified)	0	0	0	56	0	0	0	0
O=C(Oc1ccccc1C(=S)N1CCOCC1)c1cccc([N+](=O)[O-])c1	0	0	0	0	0	-	-	-
CC(C)CNc1nnnc2c1sc1nc(N3CCOCC3)c3c(c12)CC(C)(C)SC3	0	0	0	0	0	-	-	-
CC(C)CNc1ncnc2c1ncn2[C@H]1CN(Cc2ccc(Cl)cc2)C[C@@H](CO)O1	-	-	-	0	0	-	-	-
CN1CCN(C(=O)/C=C/c2ccc(Cl)cc2)CC1	0	0	0	93	0	79	0	0
O=C(c1nc2ccc(Cl)cn2c1CNCC[C@@H]1C[C@@H]2C=C[C@H]1C2)N1CCCCCCC1	0	0	0	61	0	0	0	0
Cc1ccc2oc(=O)c3cnn(CC(=O)N4CCCc5ccccc54)c3c2c1	0	0	0	53	0	0	0	0
CCc1ccc(S(=O)(=O)Nc2cccc(-c3ccc4nnc(C)n4n3)c2)s1	0	0	0	0	0	-	-	-
O=C(Cn1cnc2sc3c(c2c1=O)CCCC3)NCC(=O)Nc1c(F)cc(F)cc1Br	0	0	0	0	0	-	-	-
S=c1[nH]nc(-c2cc(-c3ccccc3)n[nH]2)n1/N=C/c1c(Cl)cccc1Cl	0	0	0	44.2	0	65.1	0	0
O=C(/C=C/c1ccc(OCCCF)cc1)NCc1ccc(Cl)cc1	0	0	0	50.5	0	0	0	0
Cc1ccc(Nc2nnc(SCC3CCCCO3)s2)cc1 (stereo unspecified)	0	0	0	59	0	0	0	0
Cc1nc(SCc2nc3ccc(Cl)cc3[nH]2)c2oc3ccccc3c2n1	0	0	0	0	0	-	-	-
Cc1cccc(N(C(=O)c2snc(C(N)=O)c2N)C(C(=O)NC2CCCC2)c2ccncc2)c1 (stereo unspecified)	0	0	0	0	0	-	-	-
Cc1sc2nc(CSCC(=O)Nc3ccc(Cl)cc3F)[nH]c(=O)c2c1C	0	0	0	0	0	-	-	-
COc1ccccc1N1CCN(C(=O)c2ccc3[nH]c(C)c(C)c3c2)CC1	0	0	0	76	0	0	0	0
COc1ccc(-c2cc(C(=O)N3CCN(c4ccccc4)CC3)no2)cc1	0	0	0	0	0	-	-	-
